According to ChEMBL document CHEMBL1149824, “Tasumatrols U-Z, taxane diterpene esters from Taxus sumatrana” (2008):
≈ marks a conversion by molar mass, not a printed value. Calls of active or inactive are those of the source. No cut-off for these calls is given here.

Experiments:
Format in all cases: functional
Details in all cases: for EC50: read-out: ED50 (the source's name)
[1] = system: WiDr; test: Cytotoxicity against human WiDr cells by MTT assay
Summary of the method: (§1)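 MTT assay on human tumor cell lines (Hep2/Hepa2 […], WiDr colon, HeLa cervical). ED50 is the concentration of test sample giving a 50% reduction in absorbance relative to untreated cells, in µg/mL. Camptothecin served as positive control.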

[2] = system: HeLa; test: Cytotoxicity against human HeLa cells by MTT assay; summary of the method: as §1
[3] = system: HEp-2; test: Cytotoxicity against human Hep2 cells by MTT assay; summary of the method: as §1

CC(=O)OC[C@@]12C([C@H](OC(=O)c3ccccc3)[C@]34CCC(C)=C3[C@@]1(O)C(=O)OC4(C)C)[C@]1(OC(C)=O)CO[C@@H]1C[C@@H]2O (stereo partly specified)
Activity [1]: inactive | Activity [2]: inactive | Activity [3]: inactive

CC1=C2[C@@]3(O)C(=O)OC(C)(C)[C@]2(CC1)[C@@H](O)C1[C@](O)(CO)[C@@H](OC(=O)c2ccccc2)C[C@H](O)[C@]13C (stereo partly specified)
Activity [1]: inactive | Activity [2]: inactive | Activity [3]: inactive

CC[C@@]1(O)C(=O)OCc2c1cc1n(c2=O)Cc2cc3ccccc3nc2-1 [CAMPTOTHECIN]
EC50 [1]: 0.07 µg/mL (≈ 0.201 µM) | EC50 [2]: 0.19 µg/mL (≈ 0.545 µM) | EC50 [3]: 0.02 µg/mL (≈ 0.0574 µM)

CC(=O)O[C@H]1C[C@H]2OC[C@@]2(OC(C)=O)C2[C@H](OC(=O)c3ccccc3)[C@]3(C(C)(C)O)C[C@H](O)C(C)=C3[C@@]3(O)C(=O)OC[C@]213 (stereo partly specified)
Activity [1]: inactive | Activity [2]: inactive | Activity [3]: inactive

CC(=O)O[C@H]1C[C@H]2[C@@H](O)/C=C3\C[C@](C)(C(=O)[C@H](O)C(=C1C)C2(C)C)[C@@H](OC(C)=O)C[C@@H]3O
Activity [1]: inactive | Activity [2]: inactive | Activity [3]: inactive

CC(=O)OC[C@@]12C([C@H](OC(=O)c3ccccc3)[C@]34C[C@H](O)C(C)=C3[C@@]1(O)C(=O)OC4(C)C)[C@]1(OC(C)=O)CO[C@@H]1C[C@@H]2O (stereo partly specified)
Activity [1]: inactive | Activity [2]: inactive | Activity [3]: inactive

CC(=O)O[C@@]12CO[C@@H]1C[C@H](O)[C@@]13COC(=O)[C@]1(O)C1=C(C)CC[C@@]1(C(C)(C)O)[C@@H](OC(=O)c1ccccc1)C32 (stereo partly specified) [TASUMATROL Y]
EC50 [1]: > 5 µg/mL | EC50 [2]: > 5 µg/mL | EC50 [3]: 3.5 µg/mL (≈ 6.45 µM)
